Assay results as given in ChEMBL document CHEMBL1122872, “Synthesis and biological activities of some pseudo-peptide analogues of tetragastrin: the importance of the peptide backbone” (J Med Chem, 1985).
Residues, ends and D or L forms follow the SMILES beside them. *: point of attachment. Boc = CC(C)(C)OC(=O)*

How the values were obtained:
[1] = tested on: Rattus norvegicus; assay: Compound was tested in vivo for activity against gastrin induced acid secretion in rat; antagonist; assay type: functional, organism-based; details: filed as antagonist
Summary of the method: (§1)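 In anaesthetized rats, peptide in alkaline aqueous solution was given as an iv bolus at various doses together with 80 pmol (Leu15)-HG-17 (submaximal dose). pH was recorded for 40 min. For each dose, H+ output with peptide plus gastrin was divided by output with gastrin alone and expressed as percent inhibition.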

[2] = Compound was tested in vitro for inhibition of [125I](Leu15)-HG-17 binding to isolated gastric mucosal cells.; assay type: tissue-based, Rattus norvegicus, Gastric mucosa
Summary of the method: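 Fundic mucosal cells, dispersed by collagenase/EDTA (about 45% parietal cells, 95% viable), were incubated at 5 × 10^6 cells/mL in Earle's medium without bicarbonate (10 mM Hepes, 0.2% BSA, pH 7.4). Incubation was with 20 pM [125I]-(Leu15)-HG-17 for 30 min at 37 °C across a range of peptide concentrations. Nonsaturable binding was taken with 1 × 10^-6 M unlabeled (Nle11)-HG-13. Quadruplicate determinations.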

[3] = tested on: Rattus norvegicus; assay: Compound was tested in vivo for activity against gastrin induced acid secretion in rat.; assay type: functional; summary of the method: as §1
[4] = tested on: Rattus norvegicus; assay: Compound was tested in vivo for activity against gastrin induced acid secretion in rat; agonist; assay type: functional, organism-based; details: filed as agonist

| Structure (SMILES) | Activity [1] | IC50 [2] [nM] | ED50 [3] [mg/kg] | Activity [4] |
| --- | --- | --- | --- | --- |
| CC(C)C[C@H](NC(=O)[C@H](Cc1c[nH]c2ccccc12)NC(=O)OC(C)(C)C)C(=O)N[C@H](CN[C@@H](Cc1ccccc1)C(N)=O)CC(=O)O | Antagonist | 5000 | 15 |  |
| CC(C)C[C@H](NC(=O)[C@H](Cc1c[nH]c2ccccc12)NC(=O)OC(C)(C)C)C(=O)N[C@@H](CC(=O)O)C(=O)N[C@@H](Cc1ccccc1)C(N)=O (Boc-WLDF-NH2) |  | 500 |  | Agonist |
| CC(C)C[C@@H](CN[C@@H](CC(=O)O)C(=O)N[C@@H](Cc1ccccc1)C(N)=O)NC(=O)[C@H](Cc1c[nH]c2ccccc12)NC(=O)OC(C)(C)C | Antagonist | 250 | 0.3 |  |
| CC(C)C[C@H](NC[C@H](Cc1c[nH]c2ccccc12)NC(=O)OC(C)(C)C)C(=O)N[C@@H](CC(=O)O)C(=O)N[C@@H](Cc1ccccc1)C(N)=O |  | 300 |  | Agonist |
